This is one part of a sample in which hits are shown more often than they occur.
VLA-4 inh: inhibition in a human VLA-4 binding assay; P13612; inhibition, % (about 7 µM as worked out from the volumes in the protocol); hit rate 0.2% among 330,000; VLA-4 expressing cells, ligand binding flow cytometry; in the data active means inhibition above about 50%
CHOP inh: inhibitors of CHOP induction in ER stress response. AID 2732. hit rate 3.8% among 220,000. inhibition, % at 10 µM. CHO-K1 CHOP-promoter luciferase, tunicamycin-induced, 15-18 h;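 active means compounds that reduced the stress-induced luciferase reporter signal by more than about 70% of percent inhibition, limit read from the data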;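 further: 0% = tunicamycin plus vehicle and 100% = wells without tunicamycin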
B2AR ag: activates human beta-2 adrenergic receptor causing internalization; response, % (concentration not given with the values); Am2.2-beta2AR cells, FAP receptor internalization, flow cytometry; P07550; hit rate 0.43% among 340,000;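 active means response above a set limit, near 3 SD of response in nonfluorescent compounds, cut at about 42% in these data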
XBP1 UPR activ: adaptive UPR (XBP1) activation | hit rate 0.33% among 330,000 | activation, % at 20 µM | CHO-XBP1 luciferase reporter, IRE1-XBP1 UPR activation, luminescence; percent of tunicamycin response, DMSO as zero;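 active means versus positive control, 20 µM dose yields 30% or more activation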;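 further: 100% = tunicamycin at 10 µg/mL and 0% = DMSO only wells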
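Material: CHO cell line with stable XBP1 luciferase reporter; schedule: 16-18 h cell attachment at 37 °C, then 6 h compound exposure; signal: glow luminescence from Steady-Glo reagent; medium: serum-containing F12 medium, 10% FBS; benchmarks: tunicamycin 10 µg/mL and vehicle-only wells; read-out: percent activation relative to tunicamycin reference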
CHOP UPR activ: apoptotic UPR (CHOP) activation. CHO-CHOP luciferase reporter, luminescence; percent of tunicamycin response over DMSO baseline. hit rate 0.34% among 330,000. activation, % at 10 µM;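 active means at 10 µM dose, activation of 40% or more, normalized to positive control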;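 further: 100% = tunicamycin at 10 µg/mL and 0% = DMSO alone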
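System: CHO-CHOP luciferase reporter cell line | Buffer or medium: F12 medium containing 10% fetal bovine serum | Doses: One dose, 10 µM in 0.5% DMSO | Times: 6 h compound exposure at 37 °C after overnight seeding | Signal: Luciferase luminescence | Read-out: % activation vs tunicamycin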
* marks the source's active call; other numbers are inactive results; nt = no result shown.

SMILES | VLA-4 inh | CHOP inh | B2AR ag | XBP1 UPR activ | CHOP UPR activ
CCc1ccc(/C=C/C(=O)C2C(=O)c3ccccc3C2=O)cc1 | 22 | 90* | 7 | -2 | -2
CCn1c2c(c(=N)c3c1CCC3)CCC2 | -2 | 10 | -1 | 2 | 1
CC(=O)c1cccc(NS(=O)(=O)c2ccc(N/C=C/C(=O)c3ccc(F)cc3)cc2)c1 | 7 | 83* | -4 | -1 | 3
O=C(/C=C/c1cc[n+](CC(=O)c2ccc3cccc4c3c2CC4)cc1)c1ccc2cccc3c2c1CC3 | -8 | -15 | 74* | -2 | -1
CCOC(=O)c1c2ccc(OCC(=O)N/N=C/c3ccccc3C(F)(F)F)cc2n2ccccc12 | nt | 96* | nt | nt | nt
O=C(Cn1ncc2c(=O)oc3ccccc3c21)Nc1nc2ccccc2s1 | nt | 88* | nt | nt | nt
CCCc1cc(C(=O)N2CCN(c3ccc(C(F)(F)F)cn3)CC2)sc1C | 3 | nt | 0 | -4 | -2
CN(C)/C=C1/N=C(c2ccccc2)OC1=O | 5 | 0 | -3 | 0 | 6
OCC[C@H]1C[C@H](O)[C@@H](O)[C@]2(Cc3ccccc3CCO2)O1 | -14 | nt | 2 | 0 | 0
COc1ccc(-c2cnnc(N/N=C/c3ccc(O)c(O)c3)n2)cc1 | -20 | 37 | 11 | -1 | 0
CCOC(=O)CSC1=NC(=O)/C(=C/c2ccc(OC)cc2)S1 | 36 | 50 | 69* | 10 | 21
N#Cc1ccc(C(=O)NCCCSc2ccccc2)cc1 | 1 | nt | 5 | 0 | 0
C/C(=N\N=C(/N)SC1CC(=O)N(c2ccc(Cl)cc2)C1=O)c1cccs1 (centres undefined) | 25 | 69 | 6 | 0 | 1
Cc1ccc2[nH]c3c(Cl)ncnc3c2c1 | 3 | -17 | 6 | 4 | 6
O=C(COC(=O)CC12CC3CC(CC(Br)(C3)C1)C2)NC(=O)NCc1ccco1 | 17 | 71* | -12 | -3 | -2
CCc1ccc(C(=O)NNC(=O)CN2C(=O)NC3(CCCC3)C2=O)cc1 | 39 | nt | 3 | 0 | 1
Cc1noc(C)c1CSc1nc2ccccc2s1 | 18 | -14 | 25 | 1 | 0
Clc1ccc(/C=C\c2nccc3c2[nH]c2ccccc23)cc1 | nt | 0 | -1 | nt | nt
Cc1nn(-c2nc(-c3ccco3)cc(C(F)(F)F)n2)c(C)c1Br | 2 | 73* | -3 | 2 | -1
CC1CCN(S(=O)(=O)c2ccc(Cl)cc2Br)CC1 | 2 | 78* | -13 | 1 | -1
O=C(NCc1cccc(Cl)c1)c1ccc(S(=O)(=O)Nc2cccc(C(F)(F)F)c2)cc1 | -7 | 90* | -6 | -1 | 2
COc1ccc(-c2noc(CNS(=O)(=O)c3ccc(NC(C)=O)cc3)n2)cc1 | -1 | nt | 4 | -3 | -1
Cn1cnc2nc(Cl)nc(Cl)c21 | nt | nt | 62* | nt | nt
CCCCNC(=O)/C(=C\c1ccc([N+](=O)[O-])o1)NC(=O)c1ccccc1 | -1 | -19 | -1 | -1 | 0
Cc1ccc(NC2=C(C(=O)c3ccccc3)N(C)S(=O)(=O)c3ccccc32)cc1 | 6 | 95* | 16 | -3 | 0
SMILES | VLA-4 inh | CHOP inh | B2AR ag | XBP1 UPR activ | CHOP UPR activ
CC(C)(C)c1ccc(OCC(=O)NCc2ccco2)c(Br)c1 | 7 | 81* | 2 | 5 | 2
COc1cc([N+](=O)[O-])ccc1NC(=S)Nc1cc(C(=O)OC(C)C)cc(C(=O)OC(C)C)c1 | nt | 85* | 4 | 0 | 15
O=C(CSc1nnc2ccccn12)Nc1cccc(-c2nc3ccccc3s2)c1 | -5 | 93* | -17 | 2 | 2
CCc1ccc2[nH]c(=O)c(CN(Cc3ccc4c(c3)OCO4)Cc3nnnn3C3CCCC3)cc2c1 | -4 | 82* | -5 | 10 | 0
Cc1ccccc1-c1nc(S(=O)(=O)c2ccc(Cl)cc2)c(NCCN2CCOCC2)o1 | -3 | 90* | -19 | -2 | 0
O=C(NNC(=O)c1cc(-c2ccc(Cl)cc2Cl)nc2ccccc12)Nc1ccccc1 | 4 | 96* | 8 | 5 | 3
CCC(C)(C)NC(=O)C(c1ccccc1F)N(C(=O)c1ccn[nH]1)c1ccccc1 (centres undefined) | 0 | -10 | -1 | -1 | -3
O=C(COc1ccc2cc(Br)ccc2c1)N1CCOCC1 | -2 | nt | 8 | 3 | 4
Nc1nc(Nc2ccccc2)nc(NCc2ccco2)c1[N+](=O)[O-] | -2 | 86* | 10 | 4 | 2
CCOC(=O)c1c(N/N=C/c2cccnc2)n[nH]c1C | -2 | -17 | 2 | 1 | 4
OCCN1CCN(CC(O)COc2ccc(Cl)cc2)CC1 (centres undefined) | 10 | -4 | 5 | -5 | -2
COc1ccc(Sc2nnc(-c3ccccc3)cc2C#N)cc1 | 32 | 90* | -2 | -2 | 0
CCOc1cc(C(=O)OCC(=O)Nc2cc(C)on2)ccc1OCC(C)C | -1 | 94* | 1 | -3 | 0
Cc1ccc2oc(C(F)(F)C(F)F)cc(=O)c2c1 | 2 | 6 | -2 | 1 | 1
CCCCCc1cc(=O)oc2c(C(CCN(CC)CC)c3cc(OC)c(OC)c(OC)c3)c(OC)cc(OC)c12 (centres undefined) | 0 | 71* | 44* | 3 | 3
O/N=C(\c1ccc(Cl)cc1)c1cc2ccccc2o1 | 8 | 85* | 11 | 1 | 1
COc1ccccc1N1CCN(C(=O)c2cccc(S(=O)(=O)N3CCCCCC3)c2)CC1 | -5 | nt | 2 | -1 | -2
COCCN(CC(=O)Nc1cccc(S(=O)(=O)N2CCCC2)c1)Cc1nc2ccccc2c(=O)[nH]1 | nt | nt | 16 | 1 | 0
O=C(Nc1ccc(Cl)cn1)c1ccc(COCC(F)(F)C(F)F)o1 | 24 | 96* | -4 | 3 | 0
CCCCCCC1CCC(c2nc(-c3ccncc3)no2)CC1 (centres undefined) | -9 | -3 | 6 | -2 | -1
OC(CNCCC1C=Nc2ccccc21)Cn1c2ccc(Cl)cc2c2cc(Cl)ccc21 (centres undefined) | 37 | 109* | 23 | nt | nt
Cc1ccc(C)c(N2CCN(C(=O)c3ccccc3Br)CC2)c1 | 15 | 87* | -2 | -2 | -1
COc1ccc2oc(C(=O)OC/C(O)=C(\C#N)c3nc4ccccc4[nH]3)c(C)c2c1 | -4 | 95* | 3 | 0 | -1

Screening data from PubChem.
